Data on 5 compounds can be found in publication PMC7509213 (iScience, 2020).

Where two headings read alike, the source gives them in different places.

The subject of data set [1] is RPB1 subunit of RNAPII. In words: RPB1 degradation in C342T XPB knock-in cells. Type of data set: cell-based, human. The settings on record: 1μM.
In data set [2] the test system is PC3 cells. In words: PC3 proliferation under hypoxia or normoxia. Type of data set: cell-based, human. Conditions: for IC50: Homo sapiens, PC-3, 48 h. The procedure, abridged:
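PC3 cells seeded at 5,000/well and held at 1% O2 in a humidified chamber at 37°C for 48 h (normoxia 20% O2) before 48 h exposure to test compound. A 1 μCi [3H]-thymidine pulse per well was given for 6 h, then cells were harvested onto glass-fibre filters for scintillation counting. Proliferation is relative to DMSO, mean ± SEM, n = 3, and IC50 values were derived from these curves.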

In data set [3] the target is TFIIH (Homo sapiens, UniProt P19447). In words: DNA-dependent ATPase activity assay of purified TFIIH. Type of data set: biochemical. The settings on record: 200 nM. Summed up: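 Purified TFIIH, DNA-dependent ATPase assay. It was started with TFIIH, run for 2 h, and stopped with EDTA. Mixture was spotted on PEI-cellulose TLC and developed in 0.5 M LiCl/1 M HCOOH. Released 32Pi was quantified by phosphorimaging relative to DMSO, mean ± SE, n = 3.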

The conditions of data set [4]: lethal case dosed with 18 mg/m^2 F60008; ref Kitzen et al., 2009; cited from earlier work.
The subject of data set [5] is RPB1 subunit of RNAPII. In words: RPB1 degradation in PC3 cells under hypoxia. The settings on record: PC3, 10 μM, 1% O2. Type of data set: cell-based, human.
Data set [6] relates to RPB1 subunit of RNAPII. In words: RPB1 degradation in HeLa cells. Type of data set: cell-based, human.
Data set [7] deals with T1, XPB (Homo sapiens, UniProt P19447).
T1 sequence (P19447 1-782): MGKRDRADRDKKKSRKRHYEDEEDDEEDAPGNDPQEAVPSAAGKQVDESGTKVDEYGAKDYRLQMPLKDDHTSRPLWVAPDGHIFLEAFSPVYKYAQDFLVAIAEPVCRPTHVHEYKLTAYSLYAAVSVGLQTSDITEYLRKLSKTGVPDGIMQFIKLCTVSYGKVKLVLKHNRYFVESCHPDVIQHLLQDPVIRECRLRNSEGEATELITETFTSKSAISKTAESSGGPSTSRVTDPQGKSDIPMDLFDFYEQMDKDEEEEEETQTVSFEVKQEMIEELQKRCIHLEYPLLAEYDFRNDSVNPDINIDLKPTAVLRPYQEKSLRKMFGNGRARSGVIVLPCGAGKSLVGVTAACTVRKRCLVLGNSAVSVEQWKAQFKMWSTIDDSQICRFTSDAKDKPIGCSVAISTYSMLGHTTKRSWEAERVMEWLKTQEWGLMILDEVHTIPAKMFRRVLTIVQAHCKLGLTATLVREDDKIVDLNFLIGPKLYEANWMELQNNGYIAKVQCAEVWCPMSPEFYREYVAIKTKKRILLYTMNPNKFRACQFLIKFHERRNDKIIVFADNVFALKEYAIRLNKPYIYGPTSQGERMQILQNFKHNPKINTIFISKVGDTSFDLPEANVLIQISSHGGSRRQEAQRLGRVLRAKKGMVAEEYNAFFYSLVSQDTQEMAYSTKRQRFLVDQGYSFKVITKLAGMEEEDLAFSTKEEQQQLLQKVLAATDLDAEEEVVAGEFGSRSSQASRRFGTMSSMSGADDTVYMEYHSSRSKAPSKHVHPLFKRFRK
The data set is described as follows: XPB degradation in cells. The settings on record: 10 μM, western blot. Type of data set: cell-based.

In the case of α-amanitin, the “degradation of Rpb1 in C342T XPB isogenic cell line” value in data set [1] is given as “induced the degradation of Rpb1”.

Turning to `COc1cccc2c1C(=O)c1c(O)c3c(c(O)c1C2=O)C[C@@](O)(C(=O)CO)C[C@@H]3O[C@H]1C[C@H](N)[C@H](O)[C@H](C)O1` [doxorubicin], in data set [2] (PC3, 1% O2 vs 20% O2), the “potency under hypoxia versus normoxia” value is recorded as “decreased”.

In the case of `CC(C)[C@]12O[C@H]1[C@@H]1O[C@]13[C@]1(O[C@H]1C[C@H]1C4=C(CC[C@@]13C)C(=O)OC4)[C@@H]2O` [triptolide, (1S,2S,4S,5S,7R,8R,9S,11S,13S)-8-hydroxy-1-methyl-7-propan-2-yl-3,6,10,16 tetraoxaheptacyclo[11.7.0.0^2,4.0^2,9.0^5,7.0^9,11.0^14,18] icos-14(18)-en-17-one], the “ATPase activity of TFIIH” value in data set [3] is reported as “nearly completely inhibited”. The IC50 in data set [2] (read-out: IC50, PC3 proliferation under hypoxia) stood at 1.5 nM; in data set [2] (read-out: IC50, PC3 proliferation under normoxia), 4.5 nM. Also, the “fold enhancement of anti-proliferative effect (IC50) during hypoxia” value in data set [2] (PC3, hypoxia vs normoxia) is given as “three-fold”. The “effect size during hypoxia” value in data set [2] (hypoxic PC3 cells) is listed as 0.71. The Maximum serum levels in data set [4] is given as 58.5 ng/mL.

Regarding `O=C(Oc1cccc(F)c1OC(=O)c1cccc(O)c1)c1cccc(O)c1` [WZB117, 2-Fluoro-6-(m-hydroxybenzoyloxy) phenyl m-hydroxybenzoate], the “effect on RNAPII degradation triggered by 3 μM G-2 and hypoxia” value in data set [5] is reported as “antagonizes”.

As for `CC(=O)S[C@@H]1CC2=CC(=O)CC[C@]2(C)[C@H]2CC[C@@]3(C)[C@@H](CC[C@@]34CCC(=O)O4)[C@H]12` [spironolactone], the “effect on RPB1 degradation induced by G-2” value in data set [6] (10 μM SP combined with 1 μM G-2) is “rescued RPB1 from degradation”. In addition, the “stability of RPB1” value in data set [6] (HeLa, 10 μM) was “no effect”. The “degradation of XPB” value in data set [7] was “caused degradation of the majority of XPB”.
